Results on 70 compounds are retold here after ChEMBL document CHEMBL4513216, “Probing the Open Global Health Chemical Diversity Library for Multistage-Active Starting Points for Next-Generation Antimalarials” (ACS Infect Dis, 2020).

SMILES strings stand for the structures.

The nature of the data set: Toxicity liver stage against HepG2, at 10uM. Also on record: test concentration 10 uM, cell line HepG2-A16-CD81EGFP. The class given is cell-based. The settings on record: human, HepG2-A16-CD81EGFP cells; read-out: INHIBITION
The method, boiled down: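 Uninfected HepG2-A16-CD81EGFP cells, 3 × 10^3 per well, 1536-well, plated on prespotted compound at 10 μM final, parasite-free screening media added to match infected plates; puromycin 10 μM positive, DMSO 0.5% negative; run in parallel with 48 h PbLuc assay at 37 °C, 5% CO2; viability by CellTiter-Glo luminescence, normalized to controls.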
Regarding `COc1cccc(CC(=O)NCc2cnc(C)nc2C2CCCN2C)c1` (stereo not given), the cytotoxicity at 10 µM was -7.47%. To `CC(C)Oc1cccc(C(=O)C2CCCN(C(=O)c3cncs3)C2)c1` (stereo not given) belongs 3.19%; to `COc1ncc(-c2ccc(C(N)=O)cc2)c(OC)n1`, -5.9%.

As for `O=C(CCc1nnc(-c2ccccc2)o1)N1CCN(CC2CC2)CC1`, the cytotoxicity at 10 µM is -13.7%. The value for `COc1ccc(N2CCC(NCc3csc(C(C)C)n3)CC2)cc1` was -15.9%. To `OC(COCc1ccco1)CN1CCC(Cn2cccn2)CC1` (stereo not given) belongs -1.73%; to `c1cncc(COCC2C[C@@H]3OCCN(Cc4cccnc4)[C@H]3C2)c1` (stereo not given in full), 12.2%; to `COc1ccc(-c2cc(C(=O)NCCCn3ccnc3C)n(C)n2)cc1`, -6.67%.

`CC(OCC1CC1)C(=O)NCc1cccc(CN2CCCC2=O)c1` (stereo not given): the cytotoxicity at 10 µM was determined as 3.05%. To `CC1CCCN(CCNC(=O)c2ccn(-c3cccc(F)c3)n2)C1` (stereo not given) belongs -3.25%.

For the compound `Cn1ccnc1CN1CCC2(CC1)COC2`, the cytotoxicity at 10 µM is 6.81%. The value for `O=C(CCn1cccn1)N1CC[C@@H](c2ccc3ccccc3c2)[C@H](O)C1` was 2.03%; that for `O=C(NCCNc1ccccn1)Nc1cc(C(F)(F)F)c[nH]c1=O` was -16.5%. The value for `CC(C)c1nc(CN(C)C2CCCN(c3cccnn3)C2)no1` (stereo not given) was -9.92%; that for `O=C([C@H]1COC[C@H]2CN(Cc3ccco3)C[C@H]21)N1CCCO1` was -8.79%; that for `CC(C)N(C)Cc1cncc2c1CCN(Cc1cccs1)C2` was -112%. In the case of `CCN(C(=O)CN1CCCN(c2nc(C)ns2)CC1)C1CC1`, the cytotoxicity at 10 µM is -4.08%. As to `CCN1CCN(C2CCN(Cc3ncc(C(C)(C)C)o3)CC2)C1=O`, the cytotoxicity at 10 µM is 2.05%. In the case of `CCCOc1ccccc1NCC(=O)Nc1ccc(CC)cc1`, the cytotoxicity at 10 µM turned out to be 6.37%. Consider `Cc1ccc(C(=O)N2CC[C@H]3O[C@@H](c4noc(C)n4)C[C@H]3C2)o1`, for which the cytotoxicity at 10 µM turned out to be 1.92%.

For `Cc1cc(CN(C)C(=O)Nc2ccccc2C)no1`, the cytotoxicity at 10 µM is -8.75%. The value for `Cc1ccc(Cl)cc1NCc1nc2[nH]c(C)c(C)c(=O)n2n1` was -4.96%; that for `CCS(=O)(=O)N1CCC2(CC1)CC[C@@]1(C(=O)NC)CN(C(C)=O)C[C@@H]21` was 6.1%. To `CNc1cc2c(nn1)CCN(C(=O)c1ccc(-n3nccc3C)cc1)C2` belongs -5.44%. To `CN(C)C(CNC(=O)c1nc(N2CCOCC2)ncc1Cl)c1cccs1` (stereo not given) belongs 8.26%; to `Cc1cnc(C)c(N2CCN(Cc3ccc(-c4cc[nH]n4)o3)CC2)n1`, -5.01%; to `Cc1csc(C2CCCN(C(=O)c3cnc[nH]3)C2)n1` (stereo not given), -10.7%.

On to `CC(C)c1nccc(CN(C)Cc2cccc(-n3cccn3)c2)n1`, for which the cytotoxicity at 10 µM was -2.44%. The value for `CN(Cc1cccc(F)c1)C(=O)c1cc2c([nH]c1=O)CCCC2=O` was -7.45%; that for `CN(CC(O)CO)c1nc(-c2cccnc2)nc2c1CCNC2` (stereo not given) was -0.0186%. To `COCCOc1cccc(CNCc2c(C)nn(C)c2N(C)C)c1` belongs -7.19%. To `COCC1CCCN(C(=O)c2ccc(N(C)Cc3cnn(C)c3)nc2)C1` (stereo not given) belongs -3.97%; to `O=C1CCC2(CCCN(Cc3ccccc3F)C2)N1CC1CC1` (stereo not given), 6.06%; to `O=C(c1ncccn1)N1C[C@@H]2CC[C@H](Oc3cccc(F)c3)[C@@H]2C1`, -27.5%. With `COC(=O)c1ccc(CN(C)C(=O)c2cnsn2)cc1`, the cytotoxicity at 10 µM is 9.59%. Turning to `Cc1noc(C)c1CN1CCO[C@H]2CN(Cc3nccn3C)C[C@H]21`, the cytotoxicity at 10 µM was 2.64%.

`CCc1[nH]nc(NC(=O)c2ccc(Cl)cn2)c1C`: the cytotoxicity at 10 µM was -9.69%. Regarding `CC(C)n1nnc(CC(=O)NCC2(c3cccc(F)c3)CCCC2)n1`, the cytotoxicity at 10 µM was determined as 4.5%.

`CCCN(CC(=O)OC)C(=O)c1sc(C)nc1C`: the cytotoxicity at 10 µM was -2.42%.

Take `O=C(c1cccc2[nH]ccc12)N1CCC2(CCOC2)C1` (stereo not given): the cytotoxicity at 10 µM is -151%. On to `CCc1nc(C2CCCN2C(=O)c2ccc3c(c2)COC3)no1` (stereo not given), for which the cytotoxicity at 10 µM is -14.4%. To `CCOc1ncccc1NC(=O)N1CCCC1c1cc(C)no1` (stereo not given) belongs 0.87%; to `CC(Cn1cccn1)NC(=O)N(C)Cc1ccc(C(N)=O)cc1` (stereo not given), 3.37%; to `CCOC(=O)N1CCN(C(=O)c2cc(-c3ccc(C)cc3)on2)CC1`, 5.68%. Consider `O=C(NCCS(=O)(=O)N1CCN(c2ncccn2)CC1)C1CCCC1`, for which the cytotoxicity at 10 µM is -3.91%. The value for `CC(C)(C)n1ncc2c1NC(=O)CC2c1ccc(OCC(N)=O)cc1` (stereo not given) was 20.6%; that for `CN(C)C1(CNc2nccc(-c3cnn(C)c3)n2)CCSC1` (stereo not given) was -126%; that for `Cc1ccc(CN2C[C@@H]3CN(c4ncccn4)C[C@@H]3C2)cc1` was -2.02%. For the compound `CC(O)C(=O)N1CCC(c2[nH]ncc2-c2ccccc2)CC1` (stereo not given), the cytotoxicity at 10 µM was -2%. The value for `CN(C)C(=O)CN1CCC2(CCCN(Cc3cccs3)C2)C1=O` (stereo not given) was -113%; that for `Cc1nc(C2CCCN2C(=O)Cc2cccc(F)c2)nc(O)c1C` (stereo not given) was -26.9%. Take `COc1cc2[nH]c(=O)c(CN3CCC[C@H]3CO)cc2c(OC)c1OC`: the cytotoxicity at 10 µM is -10.7%. As for `O=C(CCc1ccsc1)N1CCCC(n2cncn2)C1` (stereo not given), the cytotoxicity at 10 µM was -9.47%. The value for `Cc1occc1C(=O)N1CCO[C@H]2[C@H](OCc3ccccn3)CC[C@@H]21` was -104%; that for `Cc1nc(C)n(CC2CCCN2Cc2nc3ccccc3o2)n1` (stereo not given) was -5.62%.

In the case of `CN(CC(=O)Nc1nncs1)CC1CCCN1c1cccnn1` (stereo not given), the cytotoxicity at 10 µM was -13.7%. To `CN(CC(=O)N1CCc2[nH]c3ccccc3c2C1)CC1OCCO1` belongs -1.63%. To `CCOc1ccccc1N1CCN(CC2(O)CCCNC2)CC1` (stereo not given) belongs -2.36%; to `CN(CC(=O)NC1(C)CCS(=O)(=O)C1)Cc1ccc(Br)cc1` (stereo not given), -1.4%; to `NC(=O)c1cccc(CC2CCN(C(=O)CO)C2)c1` (stereo not given), -23.7%. For `O=C(c1ccnnc1)N1CCn2cc(CN3CCCCC3)nc2C1`, the cytotoxicity at 10 µM is -74.9%. To `CC(=O)N1CCN(c2ccccc2CNc2cc(F)cc(F)c2)CC1` belongs 3.7%.

For the compound `Cc1cc(N(C)Cc2ccsc2)n2nc(C)c(C)c2n1`, the cytotoxicity at 10 µM is 1.7%. To `CCN(CC)C(=O)c1nc2c(s1)CCN(Cc1cccc(OC)c1)CC2` belongs 2.77%; to `Cc1cc(C)n(CC2CCCN2C(=O)c2cccc3c2OCO3)n1` (stereo not given), -15.7%.

Regarding `Cc1n[nH]c(C)c1CN(C)C(C(=O)O)c1c(F)cccc1OC(C)C` (stereo not given), the cytotoxicity at 10 µM was -56.1%.

Regarding `COCCN1CCC2(CC1)C(=O)Nc1ccc(C(=O)NC(C)C)cc12`, the cytotoxicity at 10 µM is 2.02%. As for `COC(=O)c1ccc(C2CC(=O)Oc3cc(C)[nH]c(=O)c32)cc1` (stereo not given), the cytotoxicity at 10 µM was -3.86%.

As for `Cc1noc(C)c1CN1CCC(N(C)Cc2nnc(C3CC3)n2C)C1` (stereo not given), the cytotoxicity at 10 µM is -4.03%. In the case of `CC(c1nccs1)N(C)S(=O)(=O)NCc1ccccc1` (stereo not given), the cytotoxicity at 10 µM is -2.34%.
